PAD4 FP inh – human PAD4 inhibitors, primary screen, biochemical, fluorescence polarization, 1536-well format. recombinant PAD4, RCA probe fluorescence polarization. inhibition, % at 6.36 µM. 330,000 tested, 0.41% active;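 active = percent inhibition above a cutoff equal to the mean of all tested compounds plus 3 SD, cut at about 15% in these data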;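 note: 0% = PAD4 with RCA probe and DMSO and 100% = probe without PAD4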
RBBP9 inhibitor – human RBBP9 inhibitors, primary screen, biochemical, fluorescence polarization, FP-Rh probe, HTS; Serine hydrolase RBBP9 (Homo sapiens), O75884; recombinant RBBP9; inhibition, % at 7.94 µM; 220,000 tested, 0.2% active;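 active = inhibition above the campaign mean of all tested compounds plus 3 SD, cut at about 14% in these data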;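 note: plate controls were DMSO wells with RBBP9 for no effect and wells lacking RBBP9 protein for full effect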
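System: RBBP9 protein / Quantity: 2.5 µM RBBP9 dispensing solution, before mixing / Also added: Serine-hydrolase probe FP-Rh, 375 nM pre-mixing / Dosing: 7.94 µM single dose, 0.794% DMSO / Timing: enzyme-compound preincubation 30 min, then probe labeling 45 min, 25 °C / Signal: FP readout at 525/598 nm / Controls: DMSO-treated enzyme wells and wells lacking RBBP9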
GSTO1 counter – inhibitors of recombinant GSTO1, primary screen, counter-screen for RBBP9 inhibitor project, biochemical, fluorescence polarization; activity-based probe fluorescence polarization; 300,000 tested, 1.1% active; inhibition, % at 5.96 µM;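 active = inhibition above the campaign mean inhibition plus 3 SD, cut at about 35% in these data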;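 note: 0% = GSTO1-1 with DMSO and 100% = wells lacking GSTO1-1 enzyme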
PRMT1 inh – PRMT1 methyltransferase inhibitors, primary screen, biochemical, fluorescence polarization; 370,000 tested, 1.3% active; Protein arginine N-methyltransferase 1 (Homo sapiens), Q99873; inhibition, % at 2.79 µM; AID 652257, 2013; recombinant PRMT1, activity-based probe fluorescence polarization;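 active = inhibition above about 21% made by adding two undisclosed values, limit read from the data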
SIAE inh – human SIAE inhibitors, primary screen, biochemical, fluorescence polarization, FP-Rh probe, 1536-well HTS. inhibition, % at 9.66 µM. 370,000 tested, 0.69% active. AID 1053197, 2014. SIAE FP-Rh probe binding. Sialate O-acetylesterase (Homo sapiens), Q9HAT2;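 active = inhibition above a cutoff: mean of compounds within the control limits plus 3 SD of those, cut at about 17% in these data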;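 note: 0% = plate median of compound wells and 100% = probe without SIAE protein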
Target sequence (Q9HAT2 whole entry, looked up): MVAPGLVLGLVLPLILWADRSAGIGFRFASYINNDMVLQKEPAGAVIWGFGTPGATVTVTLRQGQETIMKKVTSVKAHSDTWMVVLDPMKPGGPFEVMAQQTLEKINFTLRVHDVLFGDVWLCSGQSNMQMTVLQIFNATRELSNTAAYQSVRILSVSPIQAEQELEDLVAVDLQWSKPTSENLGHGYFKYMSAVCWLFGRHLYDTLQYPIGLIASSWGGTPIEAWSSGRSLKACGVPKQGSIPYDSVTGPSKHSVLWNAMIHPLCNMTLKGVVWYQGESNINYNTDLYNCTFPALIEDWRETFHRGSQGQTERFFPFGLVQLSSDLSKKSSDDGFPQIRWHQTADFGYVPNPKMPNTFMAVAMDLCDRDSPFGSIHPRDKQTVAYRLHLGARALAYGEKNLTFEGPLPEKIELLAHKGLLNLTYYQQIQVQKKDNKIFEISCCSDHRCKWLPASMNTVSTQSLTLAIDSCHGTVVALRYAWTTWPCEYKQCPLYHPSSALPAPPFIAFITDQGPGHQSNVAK
An asterisk follows results filed as active. In the library only some 2.7% were active in any assay of this set; here they are far more common.

`Cc1cccc(C)c1NC(=O)C(NC=O)c1ccc(Cl)cc1` (centres undefined) gave PAD4 FP inh -5, RBBP9 inhibitor -5, GSTO1 counter -4, PRMT1 inh -1 and SIAE inh -3.
`Cc1cc(C)c(O)c(C2(O)C(=O)c3ccccc3C2=O)c1` gave PAD4 FP inh -3, RBBP9 inhibitor -5, GSTO1 counter 6, PRMT1 inh 4 and SIAE inh -1.
Screening COc1cccc(C(C#N)N2N=C(C)CC2(C)C)c1O (centres undefined) returned PAD4 FP inh -6, RBBP9 inhibitor 6, GSTO1 counter -2, PRMT1 inh -3 and SIAE inh 3.
Screening CNC(=S)N(Cc1ccc(OC)cc1)Cc1cc2cccc(C)c2[nH]c1=O returned PAD4 FP inh -2, RBBP9 inhibitor 4, GSTO1 counter 5, PRMT1 inh 1 and SIAE inh -3.
CN(C)c1ccc(N=Nc2ccc(S(=O)(=O)O)cc2)c2ccccc12 was read as PAD4 FP inh -12, RBBP9 inhibitor 1, GSTO1 counter 37*, PRMT1 inh 14 and SIAE inh 0.
Screening O=C(NN1C(=O)/C(=C/c2cccs2)SC1=S)c1ccccc1 returned PAD4 FP inh -5, RBBP9 inhibitor -3 and GSTO1 counter 6.
For COc1cc(SC)ccc1C(=O)Nc1ccon1 the results were PAD4 FP inh 8, RBBP9 inhibitor -10, GSTO1 counter -2, PRMT1 inh 24* and SIAE inh -7.
Screening COc1ccc(-c2ccc(=O)n(Cc3ccccc3)n2)cc1 returned PAD4 FP inh -2, GSTO1 counter 6, PRMT1 inh -2 and SIAE inh 2.
Screening CCCN(CCC)S(=O)(=O)c1ccc(Cl)c([N+](=O)[O-])c1 returned PAD4 FP inh -4, RBBP9 inhibitor -5, GSTO1 counter 35*, PRMT1 inh 2 and SIAE inh 1.
For COc1ccc(Cc2nnc(SCC(=O)c3ccc(OC)cc3)o2)cc1 the results were PAD4 FP inh -1, RBBP9 inhibitor -4, GSTO1 counter 37*, PRMT1 inh 0 and SIAE inh 0.
`CCCCNC(=O)Cc1ccc(Br)cc1` gave PAD4 FP inh -4, RBBP9 inhibitor -6, GSTO1 counter 1, PRMT1 inh -4 and SIAE inh -5.
Screening C=CCn1c(SCC(=O)NCCOC)nc2scc(-c3ccco3)c2c1=O returned PAD4 FP inh -1, RBBP9 inhibitor -6, GSTO1 counter 3, PRMT1 inh 47* and SIAE inh -4.
`CCOc1ccc(N=C2NC(=O)S/C2=C\c2ccc(Cl)cc2)cc1` gave PAD4 FP inh -4, RBBP9 inhibitor -1, GSTO1 counter 6, PRMT1 inh -1 and SIAE inh 6.
Screening CCOc1ccccc1NC(=O)/C=C/c1ccccc1[N+](=O)[O-] returned PAD4 FP inh -6, RBBP9 inhibitor -7, GSTO1 counter 7, PRMT1 inh -3 and SIAE inh 13.
`COc1cccc(CN(C(=O)Cc2c[nH]c3ccccc23)C(C(=O)NC2CCCCC2)c2ccc(C)o2)c1` (centres undefined) gave PAD4 FP inh 7, RBBP9 inhibitor -7, GSTO1 counter -1, PRMT1 inh 1 and SIAE inh 18*.
Screening O=C1CCC/C=C/C[C@@H](CC(=O)N(CCO)Cc2ccccc2)C(=O)NC[C@@H](c2ccccc2)O1 returned PAD4 FP inh -2, PRMT1 inh 1 and SIAE inh 1.
`Clc1ccc2nc(-c3ccco3)c(Cc3ccccc3)n2c1` gave PRMT1 inh 24* and SIAE inh 1.
For CCC(C)n1c(-c2cccc(S(=O)(=O)N(CC)CC)c2)n[nH]c1=S (centres undefined) the results were PAD4 FP inh 2, RBBP9 inhibitor -4, GSTO1 counter 0, PRMT1 inh 0 and SIAE inh 9.
Screening Cc1cnc(C)c(Nc2nc(C(N)Cc3ccc(Cl)cc3)cs2)n1 (centres undefined) returned PRMT1 inh 25* and SIAE inh -2.
`Oc1ccc(N2CCN(C(c3cccs3)c3nnnn3CCc3ccccc3)CC2)cc1` (centres undefined) gave PAD4 FP inh 2, RBBP9 inhibitor 10, GSTO1 counter 18, PRMT1 inh 22* and SIAE inh 3.
Screening Cc1cc(OCCCN2CCCC2)ccc1Cl returned PAD4 FP inh 3, GSTO1 counter 4, PRMT1 inh -7 and SIAE inh -4.
Cc1cc(C(=O)C(C)Cl)c(C)n1Cc1ccco1 (centres undefined) was read as PAD4 FP inh -7, RBBP9 inhibitor -10, GSTO1 counter 81*, PRMT1 inh 2 and SIAE inh 3.
N=C1/C(=C\c2coc3ccc(O)cc3c2=O)C(=O)N=C2SC=CN12 was read as PAD4 FP inh -12, RBBP9 inhibitor 3, GSTO1 counter 57*, PRMT1 inh 31* and SIAE inh -9.
Screening NNC(=O)/C(=N/Nc1ccccc1)S(=O)(=O)c1ccc(Cl)cc1 returned PAD4 FP inh 0, RBBP9 inhibitor 7, GSTO1 counter -8, PRMT1 inh -2 and SIAE inh 0.
CCC1CCC(N2CCN(c3ccc([N+](=O)[O-])cc3)CC2)CC1 (centres undefined) was read as PRMT1 inh 2 and SIAE inh -2.
`COc1ccc(C(=O)N(C)[C@H]2C[C@H]3c4[nH]c5ccccc5c4CCN3C[C@H]2[C@H](C)O)cc1` gave PRMT1 inh 8 and SIAE inh 3.
C#CCn1c(O)c(N=NC(=O)CNC(=O)c2cccnc2)c2ccccc21 was read as PAD4 FP inh 2, GSTO1 counter 8, PRMT1 inh 1 and SIAE inh -2.
For O=C1C(=Cc2ccco2)CCCC1=Cc1ccco1 the results were PRMT1 inh 29* and SIAE inh 4.
Screening COc1cccc(CCc2nnc(N)s2)c1 returned PAD4 FP inh 3, GSTO1 counter -1, PRMT1 inh 23* and SIAE inh 0.
For O=C(Nc1ccc(Cl)cc1)c1cc2c(cc1O)[nH]c1ccccc12 the results were PAD4 FP inh -2, RBBP9 inhibitor 12, GSTO1 counter 21, PRMT1 inh 5 and SIAE inh 51*.
For CCn1c2ccccc2c2cc(NC(=O)CSc3nnc(-c4cccc(Cl)c4)o3)ccc21 the results were PAD4 FP inh -7, RBBP9 inhibitor -11, GSTO1 counter 16, PRMT1 inh 2 and SIAE inh 27*.
